Screens from PubChem BioAssay.
In the library only some 3.5% were active in any assay of this set; here they are far more common.
MrgX1 agonist = activates human MrgX1 receptor signaling. MrgX1-HEK293 cells, Fluo-4 calcium fluorescence, agonist mode; active compounds read high. Q96LB2. B-score at 10 µM. 310,000 compounds, 0.44% hits;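 active = calcium response B-score plate-corrected fluorescence ratio at least 3 library SD, with starting fluorescence B-score inside 5 SD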
Target sequence (Q96LB2 whole entry, looked up): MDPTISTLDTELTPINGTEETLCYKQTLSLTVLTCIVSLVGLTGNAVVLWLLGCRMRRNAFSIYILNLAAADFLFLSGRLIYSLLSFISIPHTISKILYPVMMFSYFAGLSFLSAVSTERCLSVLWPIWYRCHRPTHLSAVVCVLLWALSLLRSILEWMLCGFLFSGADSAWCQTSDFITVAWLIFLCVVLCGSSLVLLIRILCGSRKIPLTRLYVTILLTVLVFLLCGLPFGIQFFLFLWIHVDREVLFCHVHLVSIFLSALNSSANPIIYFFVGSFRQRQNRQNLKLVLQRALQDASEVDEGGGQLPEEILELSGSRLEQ
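Material: HEK293 cells stably expressing human MrgX1 receptor | Quantity: 15,000 cells per well | Times: Cells plated overnight, dye loaded 0.5 h 37 °C, 0.5 h room temperature | Measured by: Kinetic Fluo-4 NW fluorescence of intracellular calcium | Control set: Positive and negative controls per plate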
MrgX1 PAM = allosterically activates human MrgX1 receptor signaling. Q96LB2. MrgX1-HEK293, Fluo-4 calcium flux, FDSS; active compounds read high. B-score at 10 µM. 310,000 compounds, 0.63% hits. AID 588675;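 active = plate-corrected calcium response at least 3 library SD above typical, normal starting fluorescence, not activating the receptor alone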;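 also: compound read alongside a low EC10 to EC30 dose of BAM8-22 agonist; peak minus trough fluorescence over baseline measured at the second addition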
MrgX1 antag = antagonists of human MrgX1 receptor. Q96LB2. MRGX1-HEK293 calcium flux, Fluo-4, BAM8-22 antagonism; active compounds read low. B-score at 10 µM. 310,000 compounds, 1.3% hits. AID 588676;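 active = calcium-response B-score plate-corrected more than 3 library SD below zero, starting fluorescence within 5 deviations, no agonist response on first addition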;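 also: peak minus trough fluorescence over baseline after final BAM8-22 challenge near maximal dose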
RGS4 block = human RGS4 inhibition; HEK293 M3R/RGS4 inducible, Fluo-4 calcium flux; active compounds read high; triggered by carbachol at its EC20; B-score at 10 µM; 310,000 compounds, 0.45% hits; AID 463165;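 active = B-score, a plate-corrected calcium signal, over three deviations above library mean, with baseline fluorescence within five deviations of library mean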;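 also: RGS4 expression induced by doxycycline in cells with stable M3 receptor; B-score is computed from the integrated fluorescence ratio over baseline after carbachol; higher B-score means a larger calcium signal and so more RGS4 inhibition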
Target sequence (P49798 whole entry, looked up): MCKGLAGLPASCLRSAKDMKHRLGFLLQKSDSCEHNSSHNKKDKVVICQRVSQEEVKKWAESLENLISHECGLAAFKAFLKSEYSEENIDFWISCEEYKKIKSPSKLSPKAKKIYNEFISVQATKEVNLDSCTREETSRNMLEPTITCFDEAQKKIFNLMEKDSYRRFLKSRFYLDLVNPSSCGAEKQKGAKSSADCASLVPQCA
RGS4 act = potentiators or activators of RGS4; B-score at 10 µM; 310,000 compounds, 0.92% hits; AID 463111; HEK293 M3R/inducible RGS4, carbachol calcium flux Fluo4; active compounds read low;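 active = B-score of the integrated calcium signal more than 4 SD below the library mean, with starting fluorescence not abnormally high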;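 also: negative B-score means reduced calcium response which marks RGS4 activation or potentiation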
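test system = M3R-expressing HEK293 line, RGS4 induced by doxycycline | probe or stimulus = carbachol at ECmax as muscarinic agonist stimulus | timing = dye loading 30 min 37 °C, buffer rest 30 min RT | signal = calcium dye Fluo4 fluorescence | evaluation = B score from integrated fluorescence ratio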
Active calls of the source: *; i = inactive; x = no result shown.

SMILES | MrgX1 agonist | MrgX1 PAM | MrgX1 antag | RGS4 block | RGS4 act
COc1ccc(OC)c(/C=C2\N=C(c3ccccc3)OC2=O)c1 | i | i | i | i | -7.4*
CCCCCCCC(=O)NNC(=O)c1ccc([N+](=O)[O-])cc1 | i | 7* | i | i | i
CC(C)C[C@@H](NC(=O)C1CCC(CNC(=O)[C@H](Cc2ccccc2)NC(=O)OC(C)(C)C)CC1)C(=O)O (stereo partly specified) | x | x | x | i | i
CCc1ccccc1N(C)S(=O)(=O)c1cc(-c2cc(C)no2)ccc1OC | i | i | i | i | i
O=[N+]([O-])c1ccc(N=Cc2ccc(Br)c([N+](=O)[O-])c2)cc1 | 34* | i | i | i | i
COC(=O)c1ccc(NC(=O)CSc2ccccn2)cc1 | i | i | i | i | i
CC(=O)/C(=N\Nc1ccccc1)Sc1cccc2cccnc12 | i | i | -4.7* | i | i
O=C(OCC(=O)N(Cc1ccccc1)Cc1ccccc1)c1ccccc1NCCO | i | i | i | i | -9.3*
Cc1ccc(NC(=O)CC2C(=O)NC3CCCCC3N2C(=O)c2ccc(F)cc2)cc1C (stereo unspecified) | i | i | i | i | i
CCC(=O)Nc1cc(C(F)(F)F)ccc1N1CCOCC1 | i | i | i | i | i
COC(=O)c1cccc(S(=O)(=O)N2CCOCC2)c1 | i | i | i | i | i
OCC1(CCc2ccccc2)CCN(C/C=C/c2ccccc2)CC1 | i | i | i | i | i
O=[N+]([O-])c1cc(S(=O)(=O)N2CCCCCC2)ccc1F | i | 6.6* | i | x | x
CC(C)CC(=O)O/N=C1\C(=O)N(Cc2ccc(Cl)cc2)c2ccc([N+](=O)[O-])cc21 | i | i | i | 6.4* | i
COC(=O)C1=C(C)NC(C)=C(C(=O)OCC(C)C)C1c1ccccc1[N+](=O)[O-] (stereo unspecified) | 31* | i | i | i | i
Cc1ccc(C)c(Oc2cc(NN3CCCCC3)c([N+](=O)[O-])cc2[N+](=O)[O-])c1 | i | i | i | i | i
O=[N+]([O-])c1ccc(C2=NN(c3ccccc3)C(c3ccco3)C2)cc1 (stereo unspecified) | x | x | x | i | -7.2*
Cc1ccc(N2C(=O)SC(Cc3ccccc3)C2=O)cc1 (stereo unspecified) | i | i | i | i | i
CN(C)CC(O)CN(c1ccccc1)c1ccccc1 (stereo unspecified) | i | i | i | i | i
CCOC(=O)/C(C#N)=N/Nc1ccccc1C#N | i | i | i | i | i
NC(=O)c1cc2cc(Br)ccc2o/c1=N/NC(=O)c1cccc(F)c1 | i | i | i | i | i
COc1cc([N+](=O)[O-])cc(/C=N/NC(=O)c2cc(-c3ccccc3)nc3ccccc23)c1O | i | 10* | i | i | i
O=C(O)c1ccccc1C(=O)Nc1ccccc1 | i | i | i | i | i
CC(C)c1[nH]nc2c1C(Cc1ccccc1)C(C#N)=C(N)O2 (stereo unspecified) | i | i | i | i | -7.6*
O=C(O)c1ccc(CP(=O)(c2ccccc2)c2ccccc2)cc1 | i | i | i | i | i
SMILES | MrgX1 agonist | MrgX1 PAM | MrgX1 antag | RGS4 block | RGS4 act
Cc1ccc(S(=O)(=O)c2nc(-c3ccc(F)cc3)oc2N2CCOCC2)cc1 | i | i | i | i | i
O=C(CC(=O)c1cc(Cl)ccc1O)c1ccccc1 | i | i | -5* | i | i
CC(=O)OCCCCCCCCCCC[N+]1(C)CCCCC1 | i | i | i | i | -8.9*
CCOc1ccc(N2C(=O)CC(Sc3ncccn3)C2=O)cc1 (stereo unspecified) | i | i | i | i | i
COc1ccc(/C=C\C(=O)Oc2cccc(/C=N/NC(=O)Cc3ccc(OC)c(OC)c3)c2)cc1 | i | i | -5.5* | i | i
N#Cc1c(N(CCO)CCO)nc(N)c2c(N)nc3c(c12)CC(=O)N3Cc1cccs1 | i | i | -4.5* | i | i
O=[N+]([O-])c1ccc(O)c(-c2cc(C(F)(F)F)nc(-c3ccccc3)n2)c1 | i | i | -5.6* | i | i
CCCOc1ccc(/C=C2/C(=O)ON=C2C)cc1Cl | i | i | i | i | i
Cc1cccn2c(=O)c(/C=C(\C#N)C(N)=O)c(N3CCN(Cc4ccc5c(c4)OCO5)CC3)nc12 | i | i | i | i | -8.5*
O=C(Cn1cnc([N+](=O)[O-])c1)NCc1ccc(F)cc1 | i | i | i | i | i
CN1CCN(Cc2ccc(Sc3ccc(Cl)cc3)c([N+](=O)[O-])c2)CC1 | i | i | i | i | -8.3*
Cc1nnc(SC(=O)N2c3ccccc3Sc3ccccc32)s1 | i | i | i | i | -7*
O=C1NC(c2cccs2)C(C(=O)c2ccccc2)C(O)(C(F)(F)F)N1 (stereo unspecified) | i | i | i | i | i
CCNC(=O)N1CCC(n2nccc2NC(=O)CCCc2ccccc2)CC1 | i | i | i | i | i
O=C(Nc1ccccc1-c1ccccc1)NC1CC2CCCC(C1)N2Cc1ccc(F)cc1 (stereo unspecified) | i | i | i | i | -10*
CCOc1ccccc1CN1CCCC(C(=O)Nc2cccc(-n3cccn3)c2)C1 (stereo unspecified) | i | i | i | i | -7*
CN1CCN(c2ncnc3c2c(-c2ccccc2)cn3-c2ccc(F)cc2)CC1 | i | i | i | i | i
CCOc1ccc(C2=C/C(=C/c3cccnc3)C(=O)O2)cc1 | i | 28* | i | i | i
CC(NC(=O)CN1CCCC1)C12CC3CC(CC(C3)C1)C2 (stereo unspecified) | i | i | i | i | i
Cc1cc(NC(=O)CCC(=O)N(c2ccccc2)C(C(=O)NC2CCCC2)c2ccccc2F)no1 (stereo unspecified) | i | i | i | i | i
Cc1cccc2sc(NC(=O)C3CCN(S(=O)(=O)c4cc([N+](=O)[O-])ccc4Cl)CC3)nc12 | i | i | -6.8* | i | i
Cc1sc(-n2c(C)cc(/C=C3\SC(=S)NC3=O)c2C)c(C#N)c1C | i | i | -7.4* | i | -11*
Cc1nc2nc(-c3cccs3)cn2nc1C | i | i | i | i | -7*
